For experiment [1], the system named is A549. Put plainly: Cytotoxicity against human A549 cells assessed as reduction in cell viability incubated for 72 hrs by MTT assay. Format: functional, cell-based. The essentials: (§1)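 Cells grown in MEM with 10% FBS; about 4×10^3 cells per well, pre-incubated 24 h at 37 °C in 5% CO2, then exposed to compound for 72 h. Seven concentrations, threefold serial dilution from 100 ug/mL initial. MTT at 5 µg/mL terminal concentration for 4 h; formazan dissolved in DMSO, absorbance read at 492 nm against 630 nm reference. IC50 is the average of two determinations.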
(Formazan colour is commonly taken as a measure of viable cells.)

The test system of the next experiment is HepG2. Put plainly: Cytotoxicity against human HepG2 cells assessed as reduction in cell viability incubated for 72 hrs by MTT assay. In kind it is functional, cell-based. The conditions noted are these: HepG2, 72 h. The essentials:
as §1

A further experiment relates to PC-3. Put plainly: Cytotoxicity against human PC3 cells assessed as reduction in cell viability incubated for 72 hrs by MTT assay. In kind it is functional, cell-based. The essentials:
as §1

In experiment [2] the target is Vascular endothelial growth factor receptor 2 (Homo sapiens, UniProt P35968). Put plainly: Inhibition of VEGFR2 (unknown origin) incubated for 10 mins using FAM-labeled peptide and ATP by mobility shift assay.
Experiment [3] has as its target Serine/threonine-protein kinase B-raf (Homo sapiens, UniProt P15056). Put plainly: Inhibition of BRAF (unknown origin) incubated for 10 mins using FAM-labeled peptide and ATP by mobility shift assay.
Experiment [4] addresses RAF proto-oncogene serine/threonine-protein kinase (Homo sapiens, UniProt P04049). The experiment can be described thus: Inhibition of CRAF (unknown origin) incubated for 10 mins using FAM-labeled peptide and ATP by mobility shift assay. The essentials: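 Mobility shift assay in 384-well plates. Compound, diluted from a 500 μM DMSO stock, preincubated with enzyme 10 min at room temperature. FAM-labelled peptide and ATP then added and the reaction run at 28 °C. Stopped with EDTA-containing buffer and read on Caliper. Inhibition = (max−conversion)/(max−min)×100, with DMSO wells as max and enzyme-free wells as min.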

Experiment [5] concerns A549. The experiment can be described thus: Induction of morphological changes in human A549 cells assessed as induction of cell shrinking at 1.85 uM incubated for 12 hrs by acridine orange dye based inverted microscopy and fluorescence microscopy. Format: functional. Summed up: (§2)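 Untreated control included. A549 cells exposed 12 h at 1.85 μM, then single-stained with acridine orange. Nuclei and morphology examined by inverted and fluorescence microscopy.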

Experiment [6] has as its system A549. The experiment can be described thus: Induction of morphological changes in human A549 cells assessed as induction of chromatin condensation at 1.85 uM incubated for 12 hrs by acridine orange dye based inverted microscopy and fluorescence microscopy. Format: functional, cell-based. The essentials: as §2
In experiment [7] the test system is A549. Put plainly: Induction of morphological changes in human A549 cells assessed as induction of apoptotic bodies at 1.85 uM incubated for 12 hrs by acridine orange dye based inverted microscopy and fluorescence microscopy. In kind it is functional, cell-based. The essentials: as §2
Experiment [8] concerns A549. The experiment can be described thus: Induction of morphological changes in human A549 cells assessed as induction of DNA fragmentation at 1.85 uM incubated for 12 hrs by acridine orange dye based inverted microscopy and fluorescence microscopy. In kind it is functional, cell-based. Summed up:
as §2

For experiment [9], the system named is A549. The experiment can be described thus: Induction of apoptosis in human A549 cells assessed as viable cell level at 3 uM incubated for 48 hrs by Annexin VFITC and propidium iodide staining based flow cytometry (reference value: 93.27%). Format: functional. The essentials:
(§3)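 A549 cells seeded in RPMI 1640 and treated 48 h at 3, 6 or 12 µM. Cells then stained with Annexin V-FITC plus propidium iodide, 30 min at 4 °C in the dark, and analysed on a FACS Calibur flow cytometer.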

The subject of experiment [10] is A549. The experiment can be described thus: Induction of apoptosis in human A549 cells assessed as late apoptotic cell level at 3 uM incubated for 48 hrs by Annexin VFITC and propidium iodide staining based flow cytometry (reference value: 3.4%). Format: functional. Summed up:
as §3
A general note: A flow cytometer gives signals particle by particle.

Experiment [11] has as its system A549. The experiment can be described thus: Induction of apoptosis in human A549 cells assessed as early apoptotic cell level at 6 uM incubated for 48 hrs by Annexin VFITC and propidium iodide staining based flow cytometry (reference value: 0.64%). Format: functional. Summed up:
as §3

Experiment [12] has as its system A549. The experiment can be described thus: Induction of apoptosis in human A549 cells assessed as late apoptotic cell level at 6 uM incubated for 48 hrs by Annexin VFITC and propidium iodide staining based flow cytometry (reference value: 3.4%). Format: functional. Summed up:
as §3

In experiment [13] the test system is A549. The experiment can be described thus: Induction of apoptosis in human A549 cells assessed as necrotic cell level at 6 uM incubated for 48 hrs by Annexin VFITC and propidium iodide staining based flow cytometry (reference value: 2.69%). In kind it is functional. The essentials:
as §3

The test system of experiment [14] is A549. Put plainly: Induction of apoptosis in human A549 cells assessed as viable cell level at 12 uM incubated for 48 hrs by Annexin VFITC and propidium iodide staining based flow cytometry (reference value: 93.27%). Format: functional. Summed up: as §3
The test system of experiment [15] is A549. Put plainly: Induction of apoptosis in human A549 cells assessed as early apoptotic cell level at 12 uM incubated for 48 hrs by Annexin VFITC and propidium iodide staining based flow cytometry (reference value: 0.64%). Format: functional. Summed up:
as §3

Experiment [16] has as its system A549. The experiment can be described thus: Induction of apoptosis in human A549 cells assessed as late apoptotic cell level at 12 uM incubated for 48 hrs by Annexin VFITC and propidium iodide staining based flow cytometry (reference value: 3.4%). In kind it is functional. Summed up: as §3
Experiment [17] relates to A549. The experiment can be described thus: Induction of apoptosis in human A549 cells assessed as necrotic cell level at 12 uM incubated for 48 hrs by Annexin VFITC and propidium iodide staining based flow cytometry (reference value: 2.69%). In kind it is functional. Summed up: as §3

Active and inactive are the calls of the source. The calls are words filed in the database; no cut-off is given here.

Chain of Serine/threonine-protein kinase B-raf (P15056 whole entry): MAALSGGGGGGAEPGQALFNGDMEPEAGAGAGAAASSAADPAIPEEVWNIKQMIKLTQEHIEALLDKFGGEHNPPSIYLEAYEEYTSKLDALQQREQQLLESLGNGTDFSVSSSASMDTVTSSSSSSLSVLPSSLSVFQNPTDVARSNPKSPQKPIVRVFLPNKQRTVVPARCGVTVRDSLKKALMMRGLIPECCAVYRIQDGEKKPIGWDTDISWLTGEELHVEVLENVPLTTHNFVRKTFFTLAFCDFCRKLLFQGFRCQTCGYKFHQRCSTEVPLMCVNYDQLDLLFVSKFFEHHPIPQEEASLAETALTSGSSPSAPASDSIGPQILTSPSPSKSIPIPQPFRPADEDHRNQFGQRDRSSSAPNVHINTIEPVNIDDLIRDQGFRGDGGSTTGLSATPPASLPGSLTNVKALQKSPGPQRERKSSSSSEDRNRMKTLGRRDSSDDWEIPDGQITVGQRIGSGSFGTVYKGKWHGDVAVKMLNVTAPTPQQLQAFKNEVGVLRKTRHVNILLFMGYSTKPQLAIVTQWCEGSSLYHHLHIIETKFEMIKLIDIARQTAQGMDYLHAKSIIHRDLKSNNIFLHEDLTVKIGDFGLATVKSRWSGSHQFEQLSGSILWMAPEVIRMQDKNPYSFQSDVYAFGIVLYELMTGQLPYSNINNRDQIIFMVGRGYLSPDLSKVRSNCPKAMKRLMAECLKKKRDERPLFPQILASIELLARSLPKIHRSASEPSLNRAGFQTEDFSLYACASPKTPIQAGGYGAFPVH
Chain of RAF proto-oncogene serine/threonine-protein kinase (P04049 whole entry): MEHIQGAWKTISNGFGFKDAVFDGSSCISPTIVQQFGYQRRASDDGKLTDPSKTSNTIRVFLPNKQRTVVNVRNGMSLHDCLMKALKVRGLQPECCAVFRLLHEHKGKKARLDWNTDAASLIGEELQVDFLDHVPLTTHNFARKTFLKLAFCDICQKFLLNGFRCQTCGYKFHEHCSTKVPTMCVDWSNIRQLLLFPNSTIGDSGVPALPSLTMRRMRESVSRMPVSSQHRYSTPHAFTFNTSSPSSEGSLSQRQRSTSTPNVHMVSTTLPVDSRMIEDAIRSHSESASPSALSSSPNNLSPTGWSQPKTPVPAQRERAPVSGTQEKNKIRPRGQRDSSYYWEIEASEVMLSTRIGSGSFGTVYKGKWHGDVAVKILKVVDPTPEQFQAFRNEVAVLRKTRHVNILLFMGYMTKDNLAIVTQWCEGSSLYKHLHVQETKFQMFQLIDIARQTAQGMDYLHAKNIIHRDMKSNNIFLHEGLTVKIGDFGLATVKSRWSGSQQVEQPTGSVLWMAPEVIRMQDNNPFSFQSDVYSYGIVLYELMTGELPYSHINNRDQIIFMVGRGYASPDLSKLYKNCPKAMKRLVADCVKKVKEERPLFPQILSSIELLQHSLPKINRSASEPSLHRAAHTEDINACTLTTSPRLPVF
Chain of Vascular endothelial growth factor receptor 2 (P35968 whole entry): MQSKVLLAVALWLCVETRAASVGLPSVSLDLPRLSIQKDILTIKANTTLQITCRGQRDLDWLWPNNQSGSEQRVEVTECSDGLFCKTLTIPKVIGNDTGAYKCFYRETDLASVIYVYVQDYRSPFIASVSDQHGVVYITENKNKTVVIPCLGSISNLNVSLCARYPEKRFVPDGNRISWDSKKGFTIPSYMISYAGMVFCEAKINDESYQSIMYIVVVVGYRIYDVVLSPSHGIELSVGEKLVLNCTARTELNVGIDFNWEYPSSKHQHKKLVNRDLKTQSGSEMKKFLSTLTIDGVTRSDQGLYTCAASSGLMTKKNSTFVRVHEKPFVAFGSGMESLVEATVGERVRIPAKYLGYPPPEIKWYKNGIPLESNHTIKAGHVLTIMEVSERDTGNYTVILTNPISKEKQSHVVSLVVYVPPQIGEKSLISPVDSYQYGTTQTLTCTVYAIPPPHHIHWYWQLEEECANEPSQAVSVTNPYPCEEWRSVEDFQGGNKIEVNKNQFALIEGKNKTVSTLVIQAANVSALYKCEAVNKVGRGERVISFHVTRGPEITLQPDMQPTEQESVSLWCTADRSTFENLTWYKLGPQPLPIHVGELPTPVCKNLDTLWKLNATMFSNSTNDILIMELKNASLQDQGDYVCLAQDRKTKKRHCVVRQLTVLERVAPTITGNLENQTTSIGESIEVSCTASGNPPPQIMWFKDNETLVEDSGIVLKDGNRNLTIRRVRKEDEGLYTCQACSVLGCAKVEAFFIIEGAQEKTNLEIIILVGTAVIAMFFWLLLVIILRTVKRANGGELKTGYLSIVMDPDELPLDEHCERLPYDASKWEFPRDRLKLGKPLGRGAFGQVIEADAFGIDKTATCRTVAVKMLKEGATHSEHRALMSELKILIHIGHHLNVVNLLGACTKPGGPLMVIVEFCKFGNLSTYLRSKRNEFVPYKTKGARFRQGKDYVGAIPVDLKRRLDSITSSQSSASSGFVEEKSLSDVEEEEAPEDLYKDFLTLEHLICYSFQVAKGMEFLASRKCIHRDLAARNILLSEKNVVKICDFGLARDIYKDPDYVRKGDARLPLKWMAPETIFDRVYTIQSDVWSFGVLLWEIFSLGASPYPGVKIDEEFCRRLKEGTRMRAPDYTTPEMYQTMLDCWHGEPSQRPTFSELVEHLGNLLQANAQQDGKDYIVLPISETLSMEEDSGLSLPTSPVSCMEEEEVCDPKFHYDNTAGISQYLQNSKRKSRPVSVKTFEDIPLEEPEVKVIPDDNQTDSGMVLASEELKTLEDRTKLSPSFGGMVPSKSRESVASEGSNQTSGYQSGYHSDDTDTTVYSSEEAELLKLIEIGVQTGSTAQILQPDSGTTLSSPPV

Consider `CNC(=O)c1cc(Oc2ccc(C3=NNC(c4cccc(Br)c4)C3)cc2)ccn1` (stereo unspecified), for which the Activity result with A549 [1] was “Dose-dependent effect”; in the experiment on PC-3 it was “Dose-dependent effect”; with A549 [9] it was 88.8%; in the experiment on A549 [10], 4.51%; in the experiment with A549 [11], 7.72%; with A549 [12], 9.11%. For the same compound, the Activity with A549 [13] was determined as 1.24%; with A549 [14], 75.55%; in the experiment with A549 [15], 11.95%; in the experiment on A549 [16] it was 10.05%; in the experiment on A549 [17], 2.45%. The IC50 (in general, the midpoint of a concentration-inhibition curve) stood at 2.84 µM with A549 [1] (A549, 72 h); 1.85 µM with HepG2; 3.54 µM with PC-3 (PC-3, 72 h); 0.56 µM in [2]; 3.4 µM in experiment [3]; 7.9 µM in [4]. Further, the result with A549 [5], in the experiment with A549 [6], in the experiment on A549 [7] and with A549 [8] was Active.
